Screening results as filed in PubChem BioAssay.
Cneo AK release: Cryptococcus neoformans cell lysis inducers, primary screen, AK release luminescence, single concentration; C. neoformans lysis, adenylate kinase release luminescence, 4 h; normalised: neutral wells 0, clomiphene wells 100; lysis activity, % at 15 µM; 360,000 compounds, 0.2% hits;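 active = mean lysis activity across replicates of at least 80%, whatever share of replicates individually reach that level; inactive = mean lysis activity below 80%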
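Signal: Adenylate kinase release luminescence | Assay system: Log-phase Cryptococcus neoformans yeast cells | Input: Cells at 5 × 10^6 per mL | Buffer or medium: Fresh YPD growth medium | Compound: Single dose | Schedule: Static 4 h at 37 °C with compound, 1 h detection | Controls: Clomiphene | Read-out: Luminescence rise reflecting yeast cell lysis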
esBAF inh: Bmi1 luciferase reporter increase in mESCs, primary screen, esBAF inhibitor project, mouse ES cells, Bmi1 luciferase knock-in, single point. 24 h; 100% = twice the neutral-well signal. reporter increase, % at 12.5 µM. 350,000 compounds, 2% hits. AID 602393, 2012; in the data active = activation above about 40%; inconclusive = no clear call, values can overlap the other calls;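 also: 0% = median of the plate's neutral control wells and 100% = double that signal; a rise in the Bmi1 reporter signal indicates esBAF inhibition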
ERAP1 HTS inh: human ERAP1 aminopeptidase inhibitors, primary screen, biochemical, single point, plate reader; Endoplasmic reticulum aminopeptidase 1 (Homo sapiens), Q9NZ08; 340,000 compounds, 0.15% hits; inhibition, % at 10.7 µM; recombinant ERAP1, Leu-AMC fluorescence, 60 min;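 active = mean replicate inhibition of at least 30%, or all replicates individually reaching that 30% level; inactive = mean below 30% and not every replicate reaching it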;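 also: 0% = neutral control wells and 100% = L-leucinethiol positive control wells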
Target sequence (Q9NZ08 whole entry, looked up): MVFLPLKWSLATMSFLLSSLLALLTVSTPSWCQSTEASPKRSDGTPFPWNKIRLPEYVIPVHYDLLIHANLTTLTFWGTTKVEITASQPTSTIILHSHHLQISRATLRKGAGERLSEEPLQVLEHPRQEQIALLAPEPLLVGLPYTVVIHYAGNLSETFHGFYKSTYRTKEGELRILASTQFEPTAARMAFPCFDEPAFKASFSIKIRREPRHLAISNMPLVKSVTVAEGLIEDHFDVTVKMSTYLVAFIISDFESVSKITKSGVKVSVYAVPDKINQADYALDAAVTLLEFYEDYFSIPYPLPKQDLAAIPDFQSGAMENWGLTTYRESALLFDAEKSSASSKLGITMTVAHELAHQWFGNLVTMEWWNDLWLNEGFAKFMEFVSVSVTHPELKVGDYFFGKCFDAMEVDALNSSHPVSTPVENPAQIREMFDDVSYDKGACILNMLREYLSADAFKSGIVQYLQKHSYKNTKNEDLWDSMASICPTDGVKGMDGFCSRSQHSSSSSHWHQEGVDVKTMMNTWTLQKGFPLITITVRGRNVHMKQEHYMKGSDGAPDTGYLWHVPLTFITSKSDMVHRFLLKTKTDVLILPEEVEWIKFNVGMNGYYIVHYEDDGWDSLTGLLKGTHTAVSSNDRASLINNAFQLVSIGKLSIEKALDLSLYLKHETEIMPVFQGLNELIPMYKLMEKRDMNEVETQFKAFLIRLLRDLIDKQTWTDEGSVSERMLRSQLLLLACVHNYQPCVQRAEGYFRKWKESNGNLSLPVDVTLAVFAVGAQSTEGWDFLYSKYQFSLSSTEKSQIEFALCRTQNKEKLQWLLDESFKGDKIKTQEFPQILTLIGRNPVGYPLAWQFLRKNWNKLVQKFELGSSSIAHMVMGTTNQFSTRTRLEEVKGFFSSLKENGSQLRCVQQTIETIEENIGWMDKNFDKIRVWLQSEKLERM
MITF TRPM1 HTS: activators of MITF-driven TRPM1 promoter reporter, primary screen, cell-based, SK-MEL-5, luciferase, single point. SK-MEL-5 TRPM1-promoter luciferase, 24 h; % of positive control, neutral wells = 0. activation, % at 12.5 µM. 300,000 compounds, 0.75% hits;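 active = mean activation of at least 80% with every replicate also reaching 80%; inconclusive = mean reaches 80% but some replicate falls short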;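 also: 0% = neutral control wells and 100% = parthenolide positive control wells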
Env fusion inh: inhibitors of HIV-1 Env-driven cell-cell fusion, primary screen, HeLa-JRFL effector, CEM21 target cells, luciferase. 360,000 compounds, 1.1% hits. inhibition, % at 12.3 µM;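 active = mean replicate inhibition score of at least 50 and every replicate individually at or above 50; inconclusive = only one of the two criteria met; inactive = mean below 50 and not all replicates reaching 50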;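 also: 0% = plate neutral controls and 100% = maraviroc near 300 nM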
Wnt bcat act: Wnt/beta-catenin pathway activators, primary screen, cell-based, plate reader, single point; activation, % at 9.35 µM; 300,000 compounds, 1.2% hits; Wnt/beta-catenin reporter cell assay, activator; AID 743398, 2014; in the data active = activation above about 30%, passing the limit was not always enough; inconclusive = no clear call, values can overlap the other calls;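 also: 0% = neutral control wells and 100% = positive control wells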
Numbers without * were called inactive; ! = repeats disagree; [ ] = another dose, or the depositor's remark. Sampled rows, rich in hits. Any-hit rate of the full collection: about 3.5%.

`CNC[C@H]1Oc2ccc(NC(=O)Nc3ccccc3)cc2CC(=O)N([C@@H](C)CO)C[C@H]1C` gave Cneo AK release 2, esBAF inh 2 and ERAP1 HTS inh -2.
`COc1ccc(-c2cnc3c(c2)C(=O)N([C@@H](C)CO)C[C@H](C)[C@@H](CN(C)S(C)(=O)=O)O3)cc1` gave Cneo AK release 81*, esBAF inh 1, ERAP1 HTS inh -7 and Env fusion inh -16[16.7 µM].
For CCc1sc(C(=O)Nc2ccc3c(c2)OCCO3)cc1Br the results were Cneo AK release -14, esBAF inh 51*, ERAP1 HTS inh 2, MITF TRPM1 HTS 104*, Env fusion inh -325 and Wnt bcat act 43*.
Screening CCCN(CCC)C(=O)c1cc2c(=O)n3cccc(C)c3nc2s1 returned Cneo AK release 1, esBAF inh -6, ERAP1 HTS inh -8, MITF TRPM1 HTS -14, Env fusion inh 58* and Wnt bcat act -2.
For Cc1ccccc1NC(=S)NCC1CCN(C(C)c2ccccc2)C1 (stereo unspecified) the results were esBAF inh 5, MITF TRPM1 HTS -7, Env fusion inh -2 and Wnt bcat act 46*.
Screening C[C@@H]1CN([C@H](C)CO)C(=O)c2cc(C3=CCCC3)cnc2O[C@@H]1CN(C)Cc1ccc(F)cc1 returned Cneo AK release 50, esBAF inh -15, ERAP1 HTS inh -5 and Env fusion inh -9[16.7 µM].
Screening O=S(=O)(N(Cc1ccccc1)[C@@H](CO)Cc1ccccc1)N(Cc1ccccc1)[C@@H](CO)Cc1ccccc1 returned Cneo AK release 7, esBAF inh -8, ERAP1 HTS inh 0, MITF TRPM1 HTS -3, Env fusion inh 71* and Wnt bcat act -4.
Screening Cc1ccc(-n2c(C(C)C)nc3oc4ccccc4c(=O)c3c2=O)cc1 returned ERAP1 HTS inh 2, MITF TRPM1 HTS 44, Env fusion inh -231 and Wnt bcat act 65*.
Screening CCC(=O)N(C)C[C@H]1Oc2cc(C#CC(C)(C)O)ccc2S(=O)(=O)N([C@H](C)CO)C[C@@H]1C returned Cneo AK release 101*, esBAF inh 2, ERAP1 HTS inh -2 and Env fusion inh -4[16.7 µM].
O=C(Nc1ccc2c(c1)OCO2)c1cc(-c2ccccc2Cl)on1 was read as Cneo AK release -2, esBAF inh 60*, ERAP1 HTS inh -2, MITF TRPM1 HTS inconclusive, Env fusion inh -89 and Wnt bcat act 20.
`Cc1cccnc1NC(=O)CNC(=O)c1cccs1` gave esBAF inh 0, ERAP1 HTS inh 0, MITF TRPM1 HTS -6, Env fusion inh 5 and Wnt bcat act 0.
`Cn1cnc(C(=O)NC2CCN(C(=O)OC(C)(C)C)CC2)c1C(=O)NC1CCN(C(=O)OC(C)(C)C)CC1` gave Cneo AK release -2, ERAP1 HTS inh 2, MITF TRPM1 HTS 12, Env fusion inh 14 and Wnt bcat act 1.
`O=C(Nc1ccc(NC(=O)c2cccs2)cc1)c1cccs1` gave Cneo AK release 2, esBAF inh 53*, ERAP1 HTS inh -3, MITF TRPM1 HTS inconclusive, Env fusion inh -29 and Wnt bcat act 6.
`COc1ccc2c(c1)C(=NN)c1cc(OC)ccc1-2` gave Cneo AK release -1, esBAF inh 43*, MITF TRPM1 HTS -5 and Env fusion inh -146.
For On1onc2c3cc(-c4ccccc4)nc3ccc21 the results were Cneo AK release -1, esBAF inh -62, ERAP1 HTS inh 0, MITF TRPM1 HTS -14 and Wnt bcat act 39*.
COC(=O)C[C@@H]1CC[C@H]2[C@H](COc3ccc(NS(=O)(=O)c4cccc(F)c4)cc3C(=O)N2C)O1 was read as Cneo AK release -3, esBAF inh 10, ERAP1 HTS inh 7 and Env fusion inh 17[16.7 µM].
C[C@@H]1CN([C@H](C)CO)C(=O)c2cccc(NS(=O)(=O)c3ccc(Cl)cc3)c2O[C@H]1CN(C)CC1CCCCC1 was read as Cneo AK release 2, esBAF inh 1, ERAP1 HTS inh -1 and Env fusion inh 88*[16.7 µM].
`c1csc(-c2csc3ncnc(NCCCN4CCOCC4)c23)c1` gave Cneo AK release 4, esBAF inh -39, MITF TRPM1 HTS -7, Env fusion inh 68* and Wnt bcat act -2.
COc1ccc(C#Cc2ccc3c(c2)[C@H]2[C@H](CCN2S(=O)(=O)c2ccccc2C)[C@@H](CO)N3C)cc1 was read as Cneo AK release -2, esBAF inh 1 and ERAP1 HTS inh 4.
For CCOc1ccccc1NC(=O)NC1CCCc2ccccc21 (stereo unspecified) the results were Cneo AK release 0, esBAF inh -6, ERAP1 HTS inh 5, MITF TRPM1 HTS 1, Env fusion inh 59* and Wnt bcat act 1.
For Cc1noc(C)c1NC(=O)Nc1ccc2c(c1)C(=O)N(C)[C@H]1CC[C@H](CC(=O)N[C@H]3CCN(Cc4ccccc4)C3)O[C@H]1CO2 the results were Cneo AK release 86*, esBAF inh 0, ERAP1 HTS inh -3 and Env fusion inh -6[16.7 µM].
Screening CCN=c1scc(-c2ccco2)n1/N=C/c1ccc(O)cc1 returned Cneo AK release -2, esBAF inh 33 and Env fusion inh -215.
Screening O=C(c1ccccc1)N1CCN(CC(O)COc2cccc3ccccc23)CC1 (stereo unspecified) returned Cneo AK release -2, esBAF inh -2, ERAP1 HTS inh -2, Env fusion inh -30 and Wnt bcat act 2.
Screening CN1C(=O)c2cc(NC(=O)Cc3ccccc3)ccc2OC[C@@H]2O[C@H](CC(=O)O)CC[C@H]21 returned Cneo AK release 6, esBAF inh 1, ERAP1 HTS inh -1 and Env fusion inh -12[16.7 µM].
For CC(C)NC(=O)Nc1ccc2c(c1)CC(=O)N([C@@H](C)CO)C[C@@H](C)[C@H](CN(C)CC1CCCCC1)O2 the results were Cneo AK release -1, esBAF inh 4, ERAP1 HTS inh -1 and Env fusion inh -4[16.7 µM].
CN(C)/C=N/C(=S)Nc1cc(Cl)cc(Cl)c1 was read as Cneo AK release 18, esBAF inh 3, ERAP1 HTS inh 10, MITF TRPM1 HTS -16, Env fusion inh -11 and Wnt bcat act 10.
For O=C(Nc1ccc(-c2cn3c(n2)SCC3)cc1)c1ccc2ccccc2n1 the results were ERAP1 HTS inh -3, MITF TRPM1 HTS -13, Env fusion inh 14 and Wnt bcat act -2.
